Measurements from ChEMBL document CHEMBL3616416, “Imidazolidine-4-one derivatives in the search for novel chemosensitizers of Staphylococcus aureus MRSA: synthesis, biological evaluation and molecular modeling studies” (Eur J Med Chem, 2015).
≈ marks a conversion by molar mass, not a printed value. Calls of active or inactive are those of the source. The calls are words filed in the database; no cut-off is given here.

Columns and labels:
[1] = test system: Staphylococcus aureus; assay: Antimicrobial activity against methicillin-resistant Staphylococcus aureus HEMSA incubated for 20 hrs by serial dilution broth microplate method; type: functional
Method in brief: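 Broth microdilution MIC per CLSI in Mueller-Hinton broth against clinical isolate MRSA HEMSA 5. Bacterial suspension adjusted to OD 0.5, diluted 1:100 and added to serial two-fold dilutions of test agent. Ampicillin/sulbactam used at 2:1 ratio. Growth read after 20 h at 37 °C.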

[2] = test system: Staphylococcus aureus; assay: Antimicrobial activity against Staphylococcus aureus ATCC 25923 incubated for 20 hrs by serial dilution broth microplate method; type: functional; conditions: ATCC 25923, 20 h
Method in brief: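 Broth dilution per CLSI in Mueller-Hinton broth, serial two-fold dilutions; compounds alone against reference strain, inoculum from suspension at OD 0.5 diluted 1:100; read after 20 h at 37 °C. MIC taken as lowest concentration inhibiting growth.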

[3] = molecular target: T1, Methicillin resistance mecR1 protein (Staphylococcus aureus) (UniProt P0A0B1); assay: Inhibition of MecR1 in methicillin-resistant Staphylococcus aureus HEMSA assessed as reduction in oxacillin A MIC at 0.5 mM incubated for 20 hrs by serial dilution broth microplate method
T1 sequence (whole entry): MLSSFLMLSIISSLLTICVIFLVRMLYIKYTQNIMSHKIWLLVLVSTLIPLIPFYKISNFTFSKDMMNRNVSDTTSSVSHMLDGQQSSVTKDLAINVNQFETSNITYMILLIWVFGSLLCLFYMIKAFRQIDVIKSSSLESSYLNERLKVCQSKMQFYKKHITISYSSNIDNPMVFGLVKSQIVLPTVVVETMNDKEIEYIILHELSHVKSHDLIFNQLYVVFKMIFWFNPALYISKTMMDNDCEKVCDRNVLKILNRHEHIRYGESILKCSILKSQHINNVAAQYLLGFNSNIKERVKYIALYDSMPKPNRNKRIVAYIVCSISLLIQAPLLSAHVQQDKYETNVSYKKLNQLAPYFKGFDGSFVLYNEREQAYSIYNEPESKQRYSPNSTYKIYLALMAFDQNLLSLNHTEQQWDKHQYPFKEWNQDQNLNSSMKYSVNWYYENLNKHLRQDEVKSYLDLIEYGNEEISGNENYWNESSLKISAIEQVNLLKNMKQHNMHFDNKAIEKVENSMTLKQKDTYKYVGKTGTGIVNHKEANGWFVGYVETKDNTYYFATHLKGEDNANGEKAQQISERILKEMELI
Method in brief: (§1)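 Chemosensitization in MRSA HEMSA 5 measured by CLSI broth microdilution in Mueller-Hinton broth. Serial two-fold dilutions of antibiotic (oxacillin, cloxacillin, ampicillin/sulbactam 2:1, ciprofloxacin or neomycin) combined with compound at fixed concentration not exceeding ¼ of its own MIC. Inoculum OD 0.5 diluted 1:100. Read after 20 h at 37 °C. Result given as fold reduction of antibiotic MIC.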

[4] = test system: Staphylococcus aureus; assay: Potentiation of oxacillin-induced antibacterial activity against Staphylococcus aureus ATCC 25923 assessed as reduction in oxacillin MIC at 0.5 mM incubated for 20 hrs by serial dilution broth microplate method; type: functional, organism-based
[5] = molecular target: T1, Methicillin resistance mecR1 protein (Staphylococcus aureus); assay: Inhibition of MecR1 in methicillin-resistant Staphylococcus aureus HEMSA assessed as reduction in oxacillin A MIC at 0.125 mM incubated for 20 hrs by serial dilution broth microplate method; method in brief: as §1
[6] = molecular target: T1, Methicillin resistance mecR1 protein (Staphylococcus aureus); assay: Inhibition of MecR1 in methicillin-resistant Staphylococcus aureus HEMSA assessed as reduction in neomycin MIC at 0.5 mM incubated for 20 hrs by serial dilution broth microplate method; method in brief: as §1
[7] = molecular target: T1, Methicillin resistance mecR1 protein (Staphylococcus aureus); assay: Inhibition of MecR1 in methicillin-resistant Staphylococcus aureus HEMSA assessed as reduction in cloxacillin MIC at 0.5 mM incubated for 20 hrs by serial dilution broth microplate method; method in brief: as §1
[8] = test system: Staphylococcus aureus; assay: Potentiation of neomycin-induced antibacterial activity against Staphylococcus aureus ATCC 25923 assessed as reduction in […] MIC incubated for 20 hrs by serial dilution broth microplate method; type: functional, organism-based
[9] = test system: Staphylococcus aureus; assay: Potentiation of ciprofloxacin -induced antibacterial activity against Staphylococcus aureus ATCC 25923 assessed as reduction in […] MIC incubated for 20 hrs by serial dilution broth microplate method; type: functional, organism-based
[10] = test system: Staphylococcus aureus; assay: Potentiation of […] antibacterial activity against Staphylococcus aureus ATCC 25923 assessed as reduction in cloxacillin MIC incubated for 20 hrs by serial dilution broth microplate method; type: functional, organism-based
[11] = molecular target: T1, Methicillin resistance mecR1 protein (Staphylococcus aureus); assay: Inhibition of MecR1 in methicillin-resistant Staphylococcus aureus HEMSA assessed as reduction in ciprofloxacin MIC at 0.5 mM incubated for 20 hrs by serial dilution broth microplate method; method in brief: as §1
[12] = test system: Staphylococcus aureus; assay: Potentiation of […] antibacterial activity against Staphylococcus aureus ATCC 25923 assessed as reduction in ampicillin and sulbactam MIC MIC incubated for 20 hrs by serial dilution broth microplate method; type: functional, organism-based
[13] = molecular target: T1, Methicillin resistance mecR1 protein (Staphylococcus aureus); assay: Inhibition of MecR1 in methicillin-resistant Staphylococcus aureus HEMSA assessed as reduction in ampicillin and sulbactam MIC at 0.5 mM incubated for 20 hrs by serial dilution broth microplate method; method in brief: as §1
[14] = molecular target: T1, Methicillin resistance mecR1 protein (Staphylococcus aureus); assay: Inhibition of MecR1 in methicillin-resistant Staphylococcus aureus HEMSA assessed as reduction in cloxacillin MIC at 0.125 mM incubated for 20 hrs by serial dilution broth microplate method; method in brief: as §1
[15] = molecular target: T1, Methicillin resistance mecR1 protein (Staphylococcus aureus); assay: Inhibition of MecR1 in methicillin-resistant Staphylococcus aureus HEMSA assessed as reduction in ciprofloxacin MIC at 0.125 mM incubated for 20 hrs by serial dilution broth microplate method; method in brief: as §1
[16] = test system: Staphylococcus aureus; assay: Resistance index, ratio of MIC for methicillin-resistant Staphylococcus aureus HEMSA to MIC for Staphylococcus aureus ATCC 25923; type: functional
[17] = test system: Staphylococcus aureus; assay: Potentiation of oxacillin-induced antibacterial activity against Staphylococcus aureus ATCC 25923 assessed as reduction in oxacillin MIC at 0.0625 mM incubated for 20 hrs by serial dilution broth microplate method; type: functional
[18] = molecular target: T1, Methicillin resistance mecR1 protein (Staphylococcus aureus); assay: Inhibition of MecR1 in methicillin-resistant Staphylococcus aureus HEMSA assessed as reduction in ampicillin and sulbactam MIC at 0.125 mM incubated for 20 hrs by serial dilution broth microplate method; method in brief: as §1
[19] = molecular target: T1, Methicillin resistance mecR1 protein (Staphylococcus aureus); assay: Inhibition of MecR1 in methicillin-resistant Staphylococcus aureus HEMSA assessed as reduction in neomycin MIC at 0.125 mM incubated for 20 hrs by serial dilution broth microplate method; method in brief: as §1

CC1(c2cccc3ccccc23)NC(=O)N(CCCCN)C1=O (configuration not stated)
MIC [1]: > 1000 µM | MIC [2]: > 1000 µM | inhibition [3]: inactive | Activity [4]: inactive

O=C1NC(N2CCNCC2)=N/C1=C\c1ccc(Cl)cc1
inhibition [5]: inactive | MIC [1]: 500 µM (≈ 145 µg/mL) | MIC [2]: > 1000 µM | Activity [4]: inactive

O=C1NC(N2CCNCC2)=N/C1=C\c1cccs1
inhibition [6]: inactive | inhibition [7]: inactive | MIC [1]: > 1000 µM | Activity [8]: inactive | MIC [2]: > 1000 µM | Activity [9]: inactive | Activity [10]: inactive | inhibition [11]: inactive | Activity [12]: inactive | inhibition [13]: inactive | inhibition [3]: inactive | Activity [4]: inactive

O=C1N/C(=C\c2ccc(Cl)cc2Cl)C(=O)N1CC(O)CN1CCNCC1 (configuration not stated)
MIC [1]: > 1000 µM | MIC [2]: > 1000 µM | inhibition [3]: inactive | Activity [4]: inactive

O=C1NC(N2CCNCC2)=N/C1=C\c1ccc2ccccc2c1
fold change (FC) [5]: 128 | fold change (FC) [14]: 256 | fold change (FC) [15]: 4 | MIC [1]: 500 µM (≈ 153 µg/mL) | Ratio [16]: 2 | Activity [8]: inactive | fold change (FC) [17]: 2 | MIC [2]: 250 µM (≈ 76.6 µg/mL) | Activity [9]: inactive | Activity [10]: inactive | Activity [12]: inactive | fold change (FC) [18]: 4 | inhibition [19]: inactive

Cc1onc(-c2ccccc2)c1C(=O)N[C@@H]1C(=O)N2[C@@H]1SC(C)(C)[C@@H]2C(=O)O [OXACILLIN]
MIC [1]: 710 µM (≈ 285 µg/mL) | Ratio [16]: >1500 | MIC [2]: 0.47 µM (≈ 0.189 µg/mL)

O=C1N/C(=C\c2ccc(Cl)cc2)C(=O)N1CC(O)CN1CCNCC1 (configuration not stated)
MIC [1]: 1000 µM (≈ 365 µg/mL) | MIC [2]: > 1000 µM
